rRNA inh HTS: reduced GFP signal of wild-type E. coli, primary screen, bacterial rRNA inhibitor project, GFP/RFP fluorescence, OD600, single point. E. coli WT GFP vs humanized-ribosome RFP mutants, 24 h; stronger effect = lower value; DMSO median 0, no signal -100. GFP signal change (wild-type ribosome), % (test concentration not listed). 350,000 tested, 1.6% active;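 active = significant combined selectivity score with lowered wild-type GFP, culture density cut under 30%, mutant RFP and density less affected; inactive = any of these conditions unmet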
Statin myotox sup: suppressors of statin myotoxicity in C2C12 myotubes, primary screen, cell-based, single point, plate reader. C2C12 myotubes + simvastatin, ATP luminescence, 48 h; scaled: DMSO 0, geranylgeraniol control 100. 330,000 tested, 0.78% active. rescue of ATP level, % at 7.49 µM;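 active = mean ATP rescue above about 67%, or every replicate alone reaching that limit, limit read from the data, passing the limit was not always enough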;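 note: myotubes were challenged with 10 µM simvastatin during compound exposure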
FN deposit inh: inhibitors of fibronectin matrix deposition, primary screen, AH1F cells, Alexa488-fibronectin fluorescence, plate reader; AH1F fibroblasts, overnight; inhibition, % at 12.6 µM; 350,000 tested, 0.086% active;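 active = mean inhibition across replicates of 30% or more, regardless of how many single replicates reach that level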;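 note: positive control wells lacked labelled fibronectin entirely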
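test system = AH1F fibroblasts assembling fluorescent fibronectin matrix | quantity = 10000 AH1F cells per well | buffer or medium = DMEM plus 2% serum, read in PBS | doses = single dose, pinned | incubation = 1 h cell attachment, overnight exposure to compound and label | detection = fluorescence at 485 nm excitation, 525 nm emission | read-out basis = inhibition from reduced deposited-fibronectin fluorescence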
E-sel inducer: E-selectin induction in HUVECs, primary screen, imaging, HUVEC, immunofluorescence imaging, single point; normalized: neutral wells 0, TNF-alpha wells 100; activation, % at 7.58 µM; 260,000 tested, 0.37% active; AID 686992, 2013;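 active = mean E-selectin-positive cell signal at least 10% of the positive control, reached in at least 60% of replicates, without over 20% cell loss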
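System: HUVEC, human umbilical vein endothelial cells; quantity: 3,000 cells/well; buffer or medium: EGM-2 medium, gelatin-coated wells; dosing: single-point compound dose; detection: immunofluorescence imaging; evaluation: % PE-positive cells; benchmarks: TNF-alpha, DMSO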
FGF22 binding: binders of human FGF22 protein, primary screen, FGF22 synaptogenesis inhibitor project, biophysical, thermal shift, single point | Fibroblast growth factor 22 (Homo sapiens), Q9HCT0 | recombinant FGF22 thermal shift, SYPRO orange fluorescence; percent of sucrose octasulfate shift, DMSO zero | activity (Tm shift, normalised), % at 9.99 µM | 340,000 tested, 1.5% active | AID 651658, 2012;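 active = mean Tm shift, scaled 0 neutral to 100 positive control, at about 1.3% or above, every replicate too, limit read from the data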
SIRT5 inh: SIRT5 desuccinylase inhibitors, primary screen, biochemical, fluorescence imaging, single point, set 5. NAD-dependent protein deacylase sirtuin-5, mitochondrial (Homo sapiens), Q9NXA8. Purified SirT5, succinyl-peptide AMC, trypsin-coupled fluorescence. inhibition, % at 15 µM. 330,000 tested, 1.1% active. AID 652115, 2013; in the data active = inhibition above about 15%
Target sequence (Q9NXA8 whole entry, looked up): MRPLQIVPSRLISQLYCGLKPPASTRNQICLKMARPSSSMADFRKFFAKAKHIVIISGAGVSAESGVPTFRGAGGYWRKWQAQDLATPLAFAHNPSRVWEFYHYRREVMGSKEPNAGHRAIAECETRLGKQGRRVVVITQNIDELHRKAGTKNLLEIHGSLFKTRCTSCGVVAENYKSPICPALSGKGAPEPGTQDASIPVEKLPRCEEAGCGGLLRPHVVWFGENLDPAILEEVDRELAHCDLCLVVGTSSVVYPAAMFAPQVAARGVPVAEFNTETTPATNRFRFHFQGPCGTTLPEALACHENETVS
* hit, by the source's call; ? = inconclusive; · = no result given. Rows were chosen to be rich in hits. Some 4% of all compounds tested hit in one or more screens of this group.

SMILES	rRNA inh HTS	Statin myotox sup	FN deposit inh	E-sel inducer	FGF22 binding	SIRT5 inh
O=c1[nH]c2ccccc2nc1-c1c[nH]c2ccccc12	-26*	7	14	0	0	-2
COc1ccc(N2CC(C(=O)O)CC2=O)cc1 (centres undefined)	-2	27	·	·	0	-2
Cc1cc(C)c(S(=O)(=O)N2CCN=C2c2ccccc2)cc1C	·	99*	·	·	·	·
O=C(N/N=C/c1ccc(O)cc1)Nc1cccc2nsnc12	-31*	·	9	18	0	-3
C[C@@H]1CN([C@@H](C)CO)C(=O)Cc2cc(NC(=O)c3ccncc3)ccc2O[C@@H]1CN(C)CC1CC1	0	-16	-3	0	0	-1
Oc1ccc(N2CCN(c3ccnc4cc(Cl)ccc34)CC2)cc1	-38*	-32	0	·	0	-7
O=C(Cc1ccc(Br)cc1)NCCc1ccc(F)cc1	-7	1	-6	·	0	-7
Cc1ccc(/C=C/C(=O)Nc2ccc(S(N)(=O)=O)cc2)o1	21	·	·	·	0	-3
CCCN(C)C[C@@H]1OCCCC[C@@H](C)Oc2ccc(NC(=O)NC(C)C)cc2C(=O)N([C@H](C)CO)C[C@@H]1C	0	·	3	·	0	-1
O=C(Nc1ccc(Cl)c(Cl)c1)Nc1nccs1	-26*	-53	1	0	0	-1
COC(=O)C1(Cc2ccccc2)NC(c2ccc(F)cc2)C2C(=O)N(C)C(=O)C21 (centres undefined)	·	6	·	·	·	·
Cc1cccc(N=C(NO)c2nonc2N)c1	-8	-1	1	0	0	-3
Cc1noc(C)c1S(=O)(=O)Nc1ccc2c(c1)CC(=O)N([C@@H](C)CO)C[C@H](C)[C@@H](CN(C)Cc1ccc(-c3ccccc3)cc1)O2	1	48	·	0	0	10
CCc1ccc(OCCCC(=O)NCc2ccco2)cc1	-4	15	-13	·	44*	2
CSc1c(-c2ccccn2)c(N)nn1C(=O)C1CC1	-24*	10	4	·	0	-2
CCCCn1c(SCC(=O)Nc2nc(C)cs2)nnc1-c1cccnc1	-3	5	·	·	0	17*
c1ccc(-c2csc(N3CCSCC3)n2)cc1	-27	·	5	·	0	1
COc1ccc(S(=O)(=O)Nc2ccc3c(c2)CC(=O)N([C@@H](C)CO)C[C@H](C)[C@H](CN(C)C(=O)NC2CCCCC2)O3)cc1	0	-56	·	?	0	1
CCCN1[C@@H]2c3ccc(-c4ccc(F)cc4)c(=O)n3C[C@H]1[C@H](CO)[C@H]2C(=O)NCCc1cn(C)cn1	4	3	·	1	0	-4
Cc1ccc(-c2ccc(=O)n(CC(=O)Nc3ccc4c(c3)OCCO4)n2)cc1	6	·	-1	0	0	20*
O=C1OCCOC2CCCc3oc(C4=CCCCC4)c1c32 (centres undefined)	6	·	4	0	0	33*
C[C@@H]1CCCCO[C@H](CN(C)C(=O)Nc2ccc(C(F)(F)F)cc2)[C@@H](C)CN([C@H](C)CO)C(=O)c2cc(NC(=O)Nc3ccc(F)cc3)ccc2O1	3	-2	-7	0	0	7
C[C@@H]1CN([C@H](C)CO)C(=O)c2cc(NC(=O)Cn3cnnn3)ccc2O[C@H]1CN(C)S(=O)(=O)c1ccccc1	1	-26	·	39*	0	-5
COC(=O)C1CCCN1C(=O)C1CCCN1C(=O)CNC(=O)OCc1ccccc1 (centres undefined)	·	82*	·	·	·	·
COc1ccc(S(=O)(=O)N(C)C[C@H]2Oc3ccc(NS(=O)(=O)c4ccc(C)cc4)cc3C(=O)N([C@@H](C)CO)C[C@H]2C)cc1	-5	·	·	5	-1	1
O=C(CN1CCN(Cc2ccccc2)CC1)Nc1cccc(S(=O)(=O)N2CCCCCC2)c1	-21	·	-2	-1	43*	6
C[C@H]1CN([C@@H](C)CO)C(=O)c2c(c3ccccc3n2C)-c2ccccc2CO[C@H]1CN(C)Cc1ccccc1	-9	·	-1	?	·	19*

Screening results deposited in PubChem by Broad Institute.
